Assay results reported in ChEMBL document CHEMBL1125114, “Cardiotonic agents. 6. Histamine analogues as potential cardiovascular selective H2 agonists” (J Med Chem, 1990).
Where “and” joins values, the source holds several entries; their conditions need not be identical. Equal entries are not always repeated. Calls of active or inactive are those of the source. The calls are words filed in the database; no cut-off is given here.

Tests used:
Mustela putorius furo [1] = organism: Mustela putorius furo; assay: (§1) In vitro inotropy blocking studies in ferret papillary muscle in the presence of 10 uM cimetidine; B-Blocked; type: functional, tissue-based; settings: Muscle tissue
Mustela putorius furo [2] = organism: Mustela putorius furo; assay: In vitro inotropy blocking studies in ferret papillary muscle in the presence of 100 uM nadolol; B-Blocked; type: functional, tissue-based; settings: Muscle tissue
Method in brief: (§2)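 Ferret papillary muscle dose-response repeated in the presence of 100 μM nadolol. A rise of at least 1 order of magnitude in the measured C20 was scored as a blocked inotropic response.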

[3] = Concentration which gives 20% increase in the force contraction in ferret papillary muscle; type: functional, Mustela putorius furo, Muscle tissue
Method in brief: (§3)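 Isolated ferret papillary muscle, force of contraction recorded over a dose-response range. C20 = concentration giving a 20% increase in contractile force. Single experiments reported individually; with three or more runs, mean and range given.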

Mustela putorius furo [4] = organism: Mustela putorius furo; assay: Concentration of compound which gives 20% increase in the force contraction in ferret papillary muscle; NR-Not reached; type: functional, tissue-based; settings: Muscle tissue; method in brief: as §3
[5] = Concentration of compound which gives 20% increase in the force contraction in ferret papillary muscle.; type: functional, Mustela putorius furo, Muscle tissue
Method in brief: (§4)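 Ferret papillary muscle force of contraction. C20 is the concentration giving a 20% increase in force. Values come from individual experiments; where three or more runs were done, the mean and range are given. NR means not reached.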

Cavia porcellus [6] = assay: In vivo percent change in airway overflow in guinea pig was determined at a dose of 30 mg/kg/h; type: functional
Cavia porcellus [7] = assay: In vivo percent change in heart rate in guinea pig was determined at a dose of 30 mg/kg/h; type: functional
Method in brief: (§5)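 Pentobarbital-anesthetized guinea pigs with stomach ligated to contain gastric fluid. After 30 min stabilization, blood pressure, heart rate, LVEDP and LV dP/dtmax were recorded at 1-min intervals. Compound given by iv infusion for 60 min, then monitored 10 min more. Gastric contents were titrated against 0.1 N NaOH. Value is the average maximum % change from control in the 10 min after infusion, mean ± SEM.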

Cavia porcellus [8] = organism: Cavia porcellus; assay: Contractile response of histamine at 0.5 ug/mL in guinea pig ileum; type: functional; settings: Cavia porcellus, Ileum; read-out: EC50
Method in brief: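 Isolated guinea pig ileum, H1 activity. Value is the concentration giving 50% of the contractile response of histamine at 0.5 μg/mL, taken from dose-response curves. Reported as mean ± SEM of three separate dose-response determinations. Response sensitivity checked with mepyramine.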

Mustela putorius furo [9] = organism: Mustela putorius furo; assay: (§6) In vitro inotropy blocking studies in ferret papillary muscle in the presence of 100 uM nadolol; NB-Not Blocked; type: functional, tissue-based; settings: Muscle tissue
Method in brief: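 Ferret papillary muscle inotropic dose-response curves repeated in the presence of each antagonist (nadolol at 100 μM). A rise in C20 of at least one order of magnitude was scored as a blocked response.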

[10] = dP/dt value of the compound; type: functional; parameters: unit not given here
Cavia porcellus [11] = organism: Cavia porcellus; assay: Chronotropic effect of histamine at 5 ug/mL in guinea pig atrium; type: functional, Cardiac atrium
Method in brief: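 Spontaneously beating guinea pig right atria. Value is the concentration giving 50% of the chronotropic effect of histamine at 5 μg/mL, taken from dose-response curves. Reported as mean ± SEM of three separate dose-response determinations. Response sensitivity checked with cimetidine.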

Rattus norvegicus [12] = assay: In vivo effect on gastric acid secretion in rat was determined after subcutaneous administration; NC-No change; type: functional, organism-based; settings: Stomach
Method in brief: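 Rats, subcutaneous dosing, gastric acid secretion stimulation. ED50 is the dose giving a 50% increase in acid secretion over control. Reported as mean ± SEM of three separate dose-response determinations.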

Cavia porcellus [13] = assay: In vivo percent change in total acid secretion in guinea pig was determined at a dose of 30 mg/kg/h; type: functional; method in brief: as §5
Cavia porcellus [14] = assay: In vivo percent change in mean arterial pressure in guinea pig was determined at a dose of 75 mg/kg/h; type: functional, Artery; method in brief: as §5
Rattus norvegicus [15] = assay: In vivo effect on gastric acid secretion in rat was determined after subcutaneous administration; type: functional; settings: Stomach, sc
Method in brief: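 Rats, subcutaneous dosing, gastric acid secretion measured by the method of Hagiwara and co-workers. ED50 = dose giving a 50% increase in acid secretion over control. Mean ± SEM of three separate dose-response determinations.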

Mustela putorius furo [16] = organism: Mustela putorius furo; assay: as §1; type: functional, tissue-based; settings: Muscle tissue; remark: listed apart in the source
Method in brief: (§7)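 Ferret papillary muscle dose-response repeated in the presence of antagonist (cimetidine). A rise of at least 1 order of magnitude in the measured C20 was scored as a blocked inotropic response.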

[17] = dp/dt value of the compound; type: functional; method in brief: as §5
Cavia porcellus [18] = assay: In vivo percent change in heart rate in guinea pig was determined at a dose of 75 mg/kg/h; type: functional; method in brief: as §5
Mustela putorius furo [19] = organism: Mustela putorius furo; assay: as §6; type: functional, tissue-based; settings: Muscle tissue; method in brief: as §2; remark: listed apart in the source
Cavia porcellus [20] = assay: In vivo percent change airway overflow in guinea pig was determined at a dose of 75 mg/kg/h; type: functional
Cavia porcellus [21] = assay: In vivo percent change total acid secretion in guinea pig was determined at a dose of 75 mg/kg/h; type: functional; method in brief: as §5
Mustela putorius furo [22] = organism: Mustela putorius furo; assay: Concentration of compound which gives 20% increase in the force contraction in ferret papillary muscle;NR- Not reached; type: functional, tissue-based; settings: Muscle tissue; method in brief: as §4
Mustela putorius furo [23] = organism: Mustela putorius furo; assay: In vitro inotropy blocking studies in ferret papillary muscle in the presence of 10 uM cimetidine; NB-Not Blocked; type: functional, tissue-based; settings: Muscle tissue; method in brief: as §7
Mustela putorius furo [24] = organism: Mustela putorius furo; assay: In vitro inotropy blocking studies in ferret papillary muscle in the presence of 100 uM nadolol; Blocked; type: functional, tissue-based; settings: Muscle tissue; method in brief: as §2

CCCN(CCc1c[nH]cn1)C(C)CCc1ccc(O)cc1 (centres undefined)
Activity (Mustela putorius furo [1]): Blocked
Activity (Mustela putorius furo [2]): Blocked
C20 [3]: 4.9 uM l-1

CCN(CCc1c[nH]cn1)C(C)CCc1ccc(O)cc1 (centres undefined)
Activity (Mustela putorius furo [1]): Blocked
Activity (Mustela putorius furo [2]): Blocked
C20 [3]: 4 uM l-1 and 6 uM l-1

Cc1[nH]cnc1CCNCCN
C20 (Mustela putorius furo [4]): Not reached

CCCCCCCN(C)CCc1c[nH]cn1
C20 [5]: >57 uM l-1

O=C(NCCNCCc1c[nH]cn1)c1ccccc1
C20 [3]: >66 uM l-1

NC(C/C=C/c1ccccc1)Cc1c[nH]cn1 (centres undefined)
Change (Cavia porcellus [6]): 45%
Change (Cavia porcellus [7]): 5%
EC50 (Cavia porcellus [8]): 7.23 µM
Activity (Mustela putorius furo [1]): Blocked
Activity (Mustela putorius furo [9]): Not blocked
dP/dt [10]: 68
EC50 (Cavia porcellus [11]): 184 uM l-1
ED50 (Rattus norvegicus [12]): inactive
Change (Cavia porcellus [13]): 169%
C20 [3]: 13 uM l-1

Cc1[nH]cnc1CCNCCNC(=O)c1ccc(NS(C)(=O)=O)cc1
C20 [3]: 20 uM l-1 and 40 uM l-1

COc1ccc(CCNCCc2c[nH]cn2)cc1OC
Activity (Mustela putorius furo [1]): Blocked
Activity (Mustela putorius furo [2]): Blocked

c1ccc2c3c(ccc2c1)C(NCCc1c[nH]cn1)CCC3 (centres undefined)
C20 [3]: >10 uM l-1

CCCCCCCNCCc1c[nH]cn1
EC50 (Cavia porcellus [8]): 7.88 µM
Change (Cavia porcellus [14]): 15%
ED50 (Rattus norvegicus [15]): 10.7 mg/kg
Activity (Mustela putorius furo [16]): Blocked
dP/dt [17]: 155
EC50 (Cavia porcellus [11]; Cavia porcellus, Cardiac atrium, read-out: EC50): 71 µM
Change (Cavia porcellus [18]): 14%
Activity (Mustela putorius furo [19]): Not blocked
Change (Cavia porcellus [20]): 150%
Change (Cavia porcellus [21]): 220%
C20 [5]: 1 uM l-1

NC(C/C=C/c1ccccc1)CCc1c[nH]cn1 (centres undefined)
C20 (Mustela putorius furo [22]): Not reached

CN(CC/C=C/c1ccccc1)CCc1c[nH]cn1
Activity (Mustela putorius furo [2]): Blocked
Activity (Mustela putorius furo [23]): Not blocked

C(=C\c1ccccc1)/CCNCCc1c[nH]cn1
Activity (Mustela putorius furo [24]): Blocked
C20 [3]: 14 uM l-1 and 21 uM l-1
